The record followed here is ChEMBL document CHEMBL1157686, “Synthesis, stereoelectronic characterization and antiparasitic activity of new 1-benzenesulfonyl-2-methyl-1,2,3,4-tetrahydroquinolines” (Bioorg Med Chem, 2010).

Data set [1] can be described thus: Ratio of compound IC50 to podophyllotoxin IC50 for rat L6 cells. It is filed as cell-based. Conditions: read-out: Ratio IC50.
The next data set has as its system Leishmania donovani. Put plainly: Antileishmanial activity against Leishmania donovani infected in rat L6 cells. Format: functional, organism-based. In outline: (§1)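 Protocol follows an earlier published method. Compounds were tested in duplicate over 0.2–300 μM.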
In a further data set the test system is Plasmodium falciparum. Description: Antiplasmodial activity against chloroquine and pyrimethamine-resistant Plasmodium falciparum K1 infected in rat L6 cells. It is filed as functional, organism-based. In outline: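 P. falciparum K1 (chloroquine- and pyrimethamine-resistant) tested in vitro following an earlier-published method. Compounds were run in duplicate over 0.2–300 μM. Values are the mean of four determinations (two per experiment, two independent experiments).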

In the next data set the test system is L6. Description: Cytotoxicity against rat L6 cells. Format: cell-based. In outline:
as §1

Data set [2] in a line: Selectivity index, ratio of IC50 for rat L6 cells to IC50 for chloroquine and pyrimethamine-resistant Plasmodium falciparum K1 infected in rat L6 cells. It is filed as toxicity, cell-based. To be noted: read-out: Ratio IC50. The method in brief: (§2)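 SI = IC50 in rat L6 cells / IC50 against the parasite (T. cruzi or P. falciparum K1). Both IC50s came from duplicate in vitro runs over 0.2–300 μM following an earlier-published method, each averaged from four determinations across two independent experiments.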

Data set [3] is described as follows: Selectivity index, ratio of IC50 for rat L6 cells to IC50 for Trypanosoma cruzi infected in rat L6 cells. It is filed as toxicity, cell-based. Conditions: read-out: Ratio IC50. In outline:
as §2

In data set [4] the test system is Trypanosoma cruzi. Put plainly: Antitrypanosomal activity against Trypanosoma cruzi infected in rat L6 cells. Format: functional, organism-based. The method in brief: as §1
Data set [5] relates to Trypanosoma brucei rhodesiense. Description: Antitrypanosomal activity against Trypanosoma brucei rhodesiense infected in rat L6 cells. It is filed as functional, organism-based. In outline: as §1
The subject of data set [6] is Trypanosoma cruzi. Put plainly: Ratio of compound IC50 to benznidazole IC50 for Trypanosoma cruzi infected in rat L6 cells. Format: functional.

As usually defined, the pIC50 is the negative decadic logarithm of the IC50, by convention in mol/L.

Molecules are shown by their SMILES. pIC50: −log10 of the molar value.

As to `CC1CCc2ccccc2N1S(=O)(=O)c1cccc([N+](=O)[O-])c1` (stereo unspecified), the values for the selectivity ratio in [1], in [2] and in [3] were 590, 18.1 and 5.85, respectively. The pIC50 with Leishmania donovani is 4.60; in the data set with Plasmodium falciparum, 4.99; with L6, 3.73; with Trypanosoma cruzi [4], 4.50; in data set [5], 4.48.
Take `CC1CCc2ccccc2N1` (stereo unspecified): the pIC50 in the data set with Leishmania donovani is under 3.21; in the data set on Plasmodium falciparum, under 4.47; in the data set with L6, 3.60; in the data set on Trypanosoma cruzi [4] it was 3.72; in data set [5], 4.06. In addition, the selectivity ratio was under 7.32 in data set [2] and 1.32 in data set [3].
Take `CC1CCc2ccccc2N1S(=O)(=O)c1ccccc1` (stereo unspecified): the results for the selectivity ratio in data set [1], in [2] and in data set [3] were 590, 5.28 and 3.29, respectively. In addition, the pIC50 in the data set on Leishmania donovani was 3.76; with Plasmodium falciparum, 4.88; in the data set on L6, 4.15; in the data set with Trypanosoma cruzi [4], 4.67; in data set [5] it was 4.28.
As to `CC(=O)Nc1ccc(S(=O)(=O)N2c3ccccc3CCC2C)cc1` (stereo unspecified), the figures for the selectivity ratio in data set [1], in data set [2] and in data set [3] were 590, under 3.58 and 2.42, respectively. Further, the pIC50 in the data set on Leishmania donovani is 4.30; with Plasmodium falciparum, under 4.84; with L6, 4.28; in the data set with Trypanosoma cruzi [4] it was 4.67; in data set [5], 4.30.
Take `Cc1ccc(S(=O)(=O)N2c3ccccc3CCC2C)cc1` (stereo unspecified): the results for the selectivity ratio in [1], in [2] and in data set [3] were 590, 0.44 and 0.29, respectively. For the same molecule, the negative-log IC50 (pIC50) is 4.65 in the data set on Leishmania donovani; 4.96 in the data set on Plasmodium falciparum; 5.31 in the data set with L6; 4.78 with Trypanosoma cruzi [4]; 4.36 in data set [5].
For the molecule `CC1CCc2ccccc2N1S(=O)(=O)c1ccc(F)cc1` (stereo unspecified), the results for the selectivity ratio in data set [1], in [2] and in [3] were 590, 5.58 and 0.3, respectively. The negative-log IC50 (pIC50) in the data set on Leishmania donovani is 3.78; with Plasmodium falciparum, 4.92; in the data set on L6 it was 4.17; in the data set with Trypanosoma cruzi [4], 3.65; in data set [5], 3.90.
Regarding `CC1CCc2ccccc2N1S(=O)(=O)c1ccc(Cl)cc1` (stereo unspecified), the selectivity ratio in [1] was determined as 590; in data set [2] it was 2.43; in [3], 1.28. Besides, the pIC50 in the data set with Leishmania donovani was 4.72; in the data set on Plasmodium falciparum it was 5.07; in the data set on L6, 4.69; in the data set with Trypanosoma cruzi [4], 4.80; in data set [5], 4.36.
Turning to `CC1CCc2ccccc2N1S(=O)(=O)c1ccc(Br)cc1` (stereo unspecified), the results for the selectivity ratio in data set [1], in data set [2] and in [3] were 590, 1.1 and 0.53, respectively. Further, the pIC50 with Leishmania donovani is 4.67; in the data set with Plasmodium falciparum it was 5.18; in the data set on L6, 5.13; with Trypanosoma cruzi [4] it was 4.86; in data set [5], 4.40.
As to `CC1CCc2ccccc2N1S(=O)(=O)c1ccc(N)cc1` (stereo unspecified), the figures for the selectivity ratio in data set [1], in data set [2] and in data set [3] were 590, under 2.13 and 1.78, respectively. The pIC50 in the data set on Leishmania donovani is 4.25; in the data set with Plasmodium falciparum, under 4.78; in the data set with L6 it was 4.45; in the data set with Trypanosoma cruzi [4], 4.70; in [5], 4.43.
As to `CC1CCc2ccccc2N1S(=O)(=O)c1ccc([N+](=O)[O-])cc1` (stereo unspecified), the figures for the selectivity ratio in [1], in [2] and in data set [3] were 590, 30 and 21.7, respectively. Besides, the pIC50 was under 3.57 in the data set with Leishmania donovani; 5.08 with Plasmodium falciparum; 3.61 with L6; 4.94 with Trypanosoma cruzi [4]; 3.81 in data set [5]. In the data set with Trypanosoma cruzi [6], the “Ratio IC50” value is 7.
Regarding `COc1ccc(S(=O)(=O)N2c3ccccc3CCC2C)cc1` (stereo unspecified), the selectivity ratio in data set [1] was found to be 590; in [2], 0.5; in data set [3] it was 0.37. Also, the negative logarithm of the IC50 (pIC50) with Leishmania donovani was 4.57; in the data set with Plasmodium falciparum, 4.93; in the data set on L6, 5.22; with Trypanosoma cruzi [4], 4.80; in [5], 4.36.
In the data set on Trypanosoma cruzi [4], `O=C(Cn1ccnc1[N+](=O)[O-])NCc1ccccc1` [BENZNIDAZOLE] had a pIC50 of 5.81.
The molecule `Nc1nc(N)nc(Nc2ccc([As]3SCC(CO)S3)cc2)n1` (stereo unspecified) [MELARSOPROL] gave a pIC50 in data set [5] of 8.10.
`CCCCCCCCCCCCCCCCOP(=O)([O-])OCC[N+](C)(C)C` [MILTEFOSINE] had a pIC50 in the data set on Leishmania donovani of 6.60.
